Sampled rows, rich in hits. Any-hit rate of the full collection: about 2.8%.
NPY2 pot ag = potentiators or agonists of human neuropeptide Y receptor Y2; P49146; cells expressing NPY-Y2, potentiator/agonist read-out; activation, % at 3.6 µM; 0.45% of 220,000 active; AID 1359; in the data active means activation above about 27%;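 further: cells stimulated with NPY near EC25 plus isoproterenol at EC100; 0% = vehicle plus submaximal agonist and 100% = vehicle plus saturating agonist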
Target sequence (P49146 whole entry, looked up): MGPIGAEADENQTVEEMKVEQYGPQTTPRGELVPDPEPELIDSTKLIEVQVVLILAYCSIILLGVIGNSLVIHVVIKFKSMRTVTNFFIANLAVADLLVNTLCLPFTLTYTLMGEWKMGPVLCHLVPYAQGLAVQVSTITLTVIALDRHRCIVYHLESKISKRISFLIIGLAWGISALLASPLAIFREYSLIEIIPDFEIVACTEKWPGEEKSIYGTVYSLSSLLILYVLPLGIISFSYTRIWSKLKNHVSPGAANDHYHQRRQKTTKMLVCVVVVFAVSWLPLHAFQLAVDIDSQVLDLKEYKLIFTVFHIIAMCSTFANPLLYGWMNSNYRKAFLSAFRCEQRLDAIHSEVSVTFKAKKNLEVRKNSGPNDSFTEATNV
NPY Y1 blocker = NPY-Y1 (human) receptor antagonism. HEK293-CNG Y1 cells, membrane potential fluorescence; NPY at EC95, then isoproterenol. AID 1040. inhibition, % at 3.6 µM. 1% of 200,000 active. P25929;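 active means inhibition above the campaign mean inhibition of all tested compounds plus 3 SD, cut at about 20% in these data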;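 further: 0% = DMSO wells given NPY plus isoproterenol and 100% = isoproterenol alone without NPY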
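Test system – HEK293 Y1/CNG channel cell line · Also added – NPY agonist 25 nM, then isoproterenol 1 µM plus Ro 20-1724 25 µM · Compound dosing – one concentration, 3.6 µM, in 0.4% DMSO · Schedule – compound incubation 1 h at room temperature, readout 45 min post-stimulation · Technique – fluorescence, membrane potential probe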
EP2 mod = EP2 receptor (human) modulation; P43116; EP2-expressing cells, cAMP HTRF FRET, PGE2 co-stimulation; induction, % at 25 µM; 0.83% of 260,000 active; AID 940;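 active means compounds whose cAMP rise, as percent of the full-agonist control response, exceeds 60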;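 further: rat C6 glioma line stably carrying human EP2 under a CMV promoter; the protocol text gives 20 µM as final concentration; 100% = response of wells given 1 µM PGE2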
NPY-Y2 antag = NPY-Y2 (human) receptor antagonism. AID 793. P49146. 0.99% of 140,000 active. NPY-Y2 expressing cells, antagonist mode. inhibition, % at 2.7 µM; in the data active means inhibition above about 17%;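 further: 0% = vehicle with agonist challenge and 100% = reference antagonist with challenge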
NPY-Y1 PAM-ag = potentiates or activates human NPY-Y1 receptor. NPY-Y1 expressing cells, potentiator/agonist activation. activation, % at 3.6 µM. 0.37% of 220,000 active. AID 1304; in the data active means activation above about 33%, passing the limit was not always enough;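 further: cells stimulated with NPY at EC10 then isoproterenol at EC100; 0% = low agonist plus stimulus and 100% = saturating agonist plus stimulus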
PGE2 EP2 inh = blocks the human prostaglandin E2 receptor EP2. P43116. C6 glioma cells expressing human EP2, cAMP TR-FRET; cells stimulated with saturating PGE2. inhibition, % at 25 µM. 0.52% of 260,000 active;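 active means percent inhibition above 40 after rounding to a whole number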;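 further: rat C6 glioma host cells with rolipram phosphodiesterase inhibitor present; the protocol text gives 20 µM as final concentration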
EP2 confirm = EP2 receptor cAMP induction, counter-screens negative; shares compounds with EP2 mod; calls only at 20 µM (by protocol); AID 1080; 47% of 1,300 active; C6 glioma EP2 cells, cAMP HTRF induction; plus low (about EC15) PGE2 agonist;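 active means cAMP induction above 50% in the main assay while under 30% in all four parallel counter assays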;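 further: rat C6 glioma cells stably expressing human EP2 receptor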
Starred values were filed as active, the others as inactive.

For COc1ccc(-n2c(SCC(=O)Nc3ccccc3OC)nnc2-c2ccncc2)cc1 the results were EP2 mod -3.8 and PGE2 EP2 inh 18.1.
For C=CCSc1nc2sc(C)c(C)c2c(=O)n1CC=C the results were NPY2 pot ag -2.8, NPY Y1 blocker 8.2, EP2 mod 71.2*, NPY-Y2 antag 3.0, NPY-Y1 PAM-ag -44.0, PGE2 EP2 inh 8.4 and EP2 confirm inactive.
Screening CCCc1cc(=O)[nH]c(SCC(=O)N2CCC(C(=O)OCC)CC2)n1 returned NPY2 pot ag -3.5, NPY Y1 blocker 0.0, EP2 mod 68.3*, NPY-Y2 antag -1.3, NPY-Y1 PAM-ag -12.9, PGE2 EP2 inh 13.3 and EP2 confirm inactive.
Screening CCOC(=O)c1c(NC(=O)CSC(=S)N(C)C)sc(C)c1C returned NPY2 pot ag -3.4, NPY Y1 blocker -3.3, EP2 mod 66.1*, NPY-Y2 antag 1.6, NPY-Y1 PAM-ag -47.2, PGE2 EP2 inh 8.8 and EP2 confirm active.
CC1CCC/C(=N/Nc2ccc([N+](=O)[O-])cc2[N+](=O)[O-])C1 (centres undefined) was read as NPY2 pot ag 1.8, NPY Y1 blocker 8.9, EP2 mod 27.1, NPY-Y2 antag 2.5, NPY-Y1 PAM-ag 13.4 and PGE2 EP2 inh 19.5.
Screening O=C(O)c1ccc(CNCc2ccccc2Cl)cc1 returned NPY2 pot ag 16.5, NPY Y1 blocker -1.3, EP2 mod 26.2, NPY-Y2 antag 2.7, NPY-Y1 PAM-ag 2.1 and PGE2 EP2 inh 10.3.
`CC(C)Sc1cc(N2CCOCC2)nc(-c2ccccc2)n1` gave NPY2 pot ag -1.1, NPY Y1 blocker 6.2, EP2 mod 73.9*, NPY-Y2 antag 0.1, NPY-Y1 PAM-ag 3.9, PGE2 EP2 inh 2.1 and EP2 confirm active.
`Cn1c(=O)oc2cc(S(=O)(=O)Nc3cccc(CCc4ccccn4)c3)ccc21` gave EP2 mod -43.2 and PGE2 EP2 inh 7.5.
CCOC(=O)C1=NN(c2ccc(C)cc2)C2(S1)SC(C(C)=O)=C(C)N2c1ccccc1 (centres undefined) was read as NPY2 pot ag -2.2, NPY Y1 blocker 12.7, EP2 mod 73.9*, NPY-Y2 antag 6.8, NPY-Y1 PAM-ag -10.1, PGE2 EP2 inh 5.1 and EP2 confirm active.
O=C1C2C3c4ccccc4C(c4ccccc43)[C@@H]2c2nc3ccccc3n21 (some centres undefined) was read as NPY2 pot ag -44.3, NPY Y1 blocker 19.2, EP2 mod 75.2*, NPY-Y2 antag 9.2, NPY-Y1 PAM-ag -31.9, PGE2 EP2 inh 11.4 and EP2 confirm active.
For O=C(Nc1cccc(Cl)c1N1CCCC1)c1ccc(Br)o1 the results were NPY2 pot ag -31.9, NPY Y1 blocker 33.0*, EP2 mod 69.1*, NPY-Y2 antag 33.0*, NPY-Y1 PAM-ag -79.4, PGE2 EP2 inh 6.3 and EP2 confirm active.
O=C(Nc1ccc2[nH]ncc2c1)/C(=C/c1ccco1)NC(=O)c1ccccc1 was read as EP2 mod 25.5 and PGE2 EP2 inh 6.9.
`Cc1cc(C)c2cc(CN(Cc3ccccc3)S(=O)(=O)c3cccc4nsnc34)c(=O)[nH]c2c1` gave EP2 mod 10.2 and PGE2 EP2 inh 11.0.
For CCc1ccc(OCC(=O)Nc2nc3ccc(NC(C)=O)cc3s2)cc1 the results were EP2 mod -60.5 and PGE2 EP2 inh 10.4.
COC(=O)c1c(NC(=O)c2ccc(Br)s2)sc2c1CCC2 was read as NPY2 pot ag 13.1, NPY Y1 blocker 2.4, EP2 mod 67.2*, NPY-Y2 antag 3.0, NPY-Y1 PAM-ag -0.7, PGE2 EP2 inh 9.1 and EP2 confirm inactive.
Cc1ccc(-n2nc3c(c2NC(=O)c2ccc(Br)o2)CSC3)c(C)c1 was read as NPY2 pot ag 1.4, NPY Y1 blocker 4.8, EP2 mod 51.7, NPY-Y2 antag 3.5, NPY-Y1 PAM-ag -12.4, PGE2 EP2 inh 5.1 and EP2 confirm inactive.
CCOC(=O)CC(=O)CSc1ncnc2c1oc1ccccc12 was read as NPY2 pot ag -5.9, NPY Y1 blocker -8.1, EP2 mod 66.6*, NPY-Y2 antag 3.9, NPY-Y1 PAM-ag -19.9 and EP2 confirm inactive.
Screening CCOC(=O)c1c(NC(=O)c2c(Br)cnn2CC)sc(C)c1C returned NPY2 pot ag 6.7, NPY Y1 blocker -3.5, EP2 mod 72.7*, NPY-Y2 antag 1.8, NPY-Y1 PAM-ag -20.3, PGE2 EP2 inh 14.3 and EP2 confirm active.
For O=C(O)CCSc1ccc2ccccc2n1 the results were NPY2 pot ag -38.0, NPY Y1 blocker 6.3, EP2 mod 79.6*, NPY-Y2 antag 16.3, NPY-Y1 PAM-ag -35.8, PGE2 EP2 inh 9.6 and EP2 confirm inactive.
O=C(NC[C@@H]1CCCN(C(=O)c2ccccn2)C1)c1cccs1 was read as EP2 mod -15.8.
`O=C(/C(=C\c1ccccc1)c1nc2ccccc2[nH]1)c1ccc(Cl)cc1` gave NPY2 pot ag 11.1, NPY Y1 blocker -1.8, EP2 mod -17.4, NPY-Y2 antag 1.0, NPY-Y1 PAM-ag -21.7 and PGE2 EP2 inh 6.6.
CCN(CC)CCN(Cc1cc2c(C)ccc(C)c2[nH]c1=O)C(=S)NCC1CCCO1 (centres undefined) was read as EP2 mod -46.2 and PGE2 EP2 inh 5.5.
`CC(OC(=O)c1oc2ccccc2c1COc1ccccc1)C(=O)NC(N)=O` (centres undefined) gave NPY2 pot ag 3.2, NPY Y1 blocker -7.7, EP2 mod 69.6*, NPY-Y1 PAM-ag -3.1, PGE2 EP2 inh 4.7 and EP2 confirm inactive.
`Cc1ccc(C2(NS(=O)(=O)c3ccc(N4CCCC4=O)cc3)CC2)cc1` gave EP2 mod -63.0 and PGE2 EP2 inh 8.9.
Screening O=C(Nc1ccccc1-c1ccccc1)c1ccc(Br)o1 returned NPY2 pot ag -39.0, NPY Y1 blocker 19.8, EP2 mod 57.4, NPY-Y2 antag 8.3, NPY-Y1 PAM-ag -62.5, PGE2 EP2 inh 7.8 and EP2 confirm inactive.
`O=C(c1cc2sccc2n1Cc1ccccc1)N1CCCc2ccccc21` gave NPY2 pot ag -12.5, NPY Y1 blocker 13.2, EP2 mod 69.0*, NPY-Y2 antag 0.7, NPY-Y1 PAM-ag -31.4, PGE2 EP2 inh 4.2 and EP2 confirm active.
For CCOC(=O)C1CCCN(c2c(C(=O)c3ccccc3)cnc3ccc(OC)cc23)C1 (centres undefined) the results were NPY2 pot ag -9.2, NPY Y1 blocker 7.7, EP2 mod 68.2*, NPY-Y1 PAM-ag -12.9, PGE2 EP2 inh 7.0 and EP2 confirm inactive.

Screens as filed in PubChem BioAssay.
